The target in assay [1] is T1, MAP kinase-activated protein kinase 5 (Homo sapiens) (UniProt Q8IW41).
T1 sequence (whole entry): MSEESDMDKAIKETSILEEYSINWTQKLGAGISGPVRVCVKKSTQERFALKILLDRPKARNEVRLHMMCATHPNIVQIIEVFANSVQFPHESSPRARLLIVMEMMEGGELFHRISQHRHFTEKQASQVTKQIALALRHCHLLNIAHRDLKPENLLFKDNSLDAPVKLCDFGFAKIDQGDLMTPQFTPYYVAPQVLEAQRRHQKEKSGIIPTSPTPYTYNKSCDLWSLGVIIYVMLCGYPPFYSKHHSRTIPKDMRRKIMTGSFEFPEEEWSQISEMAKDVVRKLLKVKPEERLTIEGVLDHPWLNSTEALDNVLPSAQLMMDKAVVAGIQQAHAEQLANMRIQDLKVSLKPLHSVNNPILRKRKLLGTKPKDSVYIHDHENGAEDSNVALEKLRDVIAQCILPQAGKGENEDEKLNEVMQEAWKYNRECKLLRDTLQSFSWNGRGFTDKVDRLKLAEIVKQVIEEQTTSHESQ
The experiment in a line: Inhibition of PRAK1 at 30 uM by microfluidic mobility shift assay. The gist of the method: (§1)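 Single-concentration screen, singlicate, 30 uM final (diluted from 1 mM DMSO solutions), fluorescently tagged peptide substrate appropriate to each kinase, ATP at apparent Km for each protein. Phosphorylated and unphosphorylated peptides separated electrophoretically; conversion is the phosphorylated peak area over the sum of both peaks. No-inhibitor and no-ATP controls; H89 reference on each plate.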

Assay [2] addresses Glycogen synthase kinase-3 beta (Homo sapiens) (UniProt P49841). The experiment in a line: Inhibition of GSK3B at 30 uM by microfluidic mobility shift assay. The method in brief: as §1
The target of assay [3] is Tyrosine-protein kinase Fyn (Homo sapiens, UniProt P06241). The assay is described as follows: Inhibition of FYN at 30 uM by microfluidic mobility shift assay. The gist of the method: as §1
In assay [4] the target is Insulin receptor (Homo sapiens) (UniProt P06213). The assay is described as follows: Inhibition of INSR at 30 uM by microfluidic mobility shift assay. The gist of the method:
as §1

In assay [5] the target is Tyrosine-protein kinase ABL1 (Homo sapiens, UniProt P00519). The experiment in a line: Inhibition of ABL at 30 uM by microfluidic mobility shift assay. The gist of the method: as §1
Assay [6] addresses Mitogen-activated protein kinase 3 (Homo sapiens) (UniProt P27361). The experiment in a line: Inhibition of ERK1 at 30 uM by microfluidic mobility shift assay. The gist of the method: as §1
The target of assay [7] is Tyrosine-protein kinase Lyn (Homo sapiens, UniProt P07948). The assay is described as follows: Inhibition of LYN at 30 uM by microfluidic mobility shift assay. The method in brief: as §1
For assay [8], the target named is Ribosomal protein S6 kinase alpha-1 (Homo sapiens) (UniProt Q15418). The assay is described as follows: Inhibition of RSK1 at 30 uM by microfluidic mobility shift assay. The method in brief:
as §1

Assay [9] deals with Proto-oncogene tyrosine-protein kinase Src (Homo sapiens, UniProt P12931). The assay is described as follows: Inhibition of SRC at 30 uM by microfluidic mobility shift assay. The method in brief: as §1
Assay [10] deals with Tyrosine-protein kinase Lck (Homo sapiens, UniProt P06239). The experiment in a line: Inhibition of LCK at 30 uM by microfluidic mobility shift assay. The method in brief:
as §1

The nature of assay [11]: Inhibition of PKA at 30 uM by microfluidic mobility shift assay. The method in brief: as §1
In assay [12] the target is MAP kinase-activated protein kinase 2 (Homo sapiens, UniProt P49137). The experiment in a line: Inhibition of MAPKAPK2 at 30 uM by microfluidic mobility shift assay. The gist of the method:
as §1

In assay [13] the target is Serine/threonine-protein kinase Chk2 (Homo sapiens, UniProt O96017). The assay is described as follows: Inhibition of CHK2 at 30 uM by microfluidic mobility shift assay. The gist of the method: as §1
The target of assay [14] is Mitogen-activated protein kinase 14 (Homo sapiens, UniProt Q16539). The assay is described as follows: Inhibition of p38alpha at 30 uM by microfluidic mobility shift assay. The method in brief: as §1
Assay [15] deals with T2, Aurora kinase A (Homo sapiens) (UniProt O14965).
T2 sequence (whole entry): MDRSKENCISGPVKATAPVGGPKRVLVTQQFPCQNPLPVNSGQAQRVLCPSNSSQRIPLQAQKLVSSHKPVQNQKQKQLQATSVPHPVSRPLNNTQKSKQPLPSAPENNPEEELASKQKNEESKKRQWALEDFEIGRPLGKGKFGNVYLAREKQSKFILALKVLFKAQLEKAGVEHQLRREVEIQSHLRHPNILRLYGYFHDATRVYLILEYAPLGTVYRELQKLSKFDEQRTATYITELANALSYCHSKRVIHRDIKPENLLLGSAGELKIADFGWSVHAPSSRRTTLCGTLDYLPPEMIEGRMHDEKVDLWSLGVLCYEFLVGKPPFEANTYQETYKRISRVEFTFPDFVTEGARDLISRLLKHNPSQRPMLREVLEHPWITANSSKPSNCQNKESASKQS
The assay is described as follows: Inhibition of AurA at 30 uM by microfluidic mobility shift assay. The gist of the method: as §1

In assay [16] the target is Ribosomal protein S6 kinase alpha-5 (Homo sapiens) (UniProt O75582). The assay is described as follows: Inhibition of MSK1 at 30 uM by microfluidic mobility shift assay. The method in brief:
as §1

Assay [17] concerns the target RAC-beta serine/threonine-protein kinase (Homo sapiens) (UniProt P31751). The assay is described as follows: Inhibition of AKT2 at 30 uM by microfluidic mobility shift assay. The gist of the method:
as §1

In assay [18] the target is Mitogen-activated protein kinase 1 (Homo sapiens) (UniProt P28482). The experiment in a line: Inhibition of ERK2 at 30 uM by microfluidic mobility shift assay. The gist of the method: as §1
For assay [19], the target named is T3, Serine/threonine-protein kinase Chk1 (Homo sapiens) (UniProt O14757).
T3 sequence (whole entry): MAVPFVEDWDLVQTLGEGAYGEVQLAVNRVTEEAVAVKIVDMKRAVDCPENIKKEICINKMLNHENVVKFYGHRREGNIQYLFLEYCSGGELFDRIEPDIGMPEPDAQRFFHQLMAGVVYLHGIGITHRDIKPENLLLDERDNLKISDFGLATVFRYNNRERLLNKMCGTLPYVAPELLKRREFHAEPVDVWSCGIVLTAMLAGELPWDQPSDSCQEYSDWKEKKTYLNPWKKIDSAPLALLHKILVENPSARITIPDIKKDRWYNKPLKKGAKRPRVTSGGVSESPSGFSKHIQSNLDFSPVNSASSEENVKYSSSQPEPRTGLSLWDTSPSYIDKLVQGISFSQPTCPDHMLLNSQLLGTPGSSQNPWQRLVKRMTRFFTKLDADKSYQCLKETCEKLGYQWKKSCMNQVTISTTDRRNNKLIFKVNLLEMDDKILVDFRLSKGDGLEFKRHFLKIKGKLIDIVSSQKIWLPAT
The experiment in a line: Inhibition of CHK1 at 30 uM by microfluidic mobility shift assay. The gist of the method: as §1

The target in assay [20] is RAC-alpha serine/threonine-protein kinase (Homo sapiens) (UniProt P31749). The assay is described as follows: Inhibition of AKT1 at 30 uM by microfluidic mobility shift assay. The method in brief: as §1
The target of assay [21] is T4, Serine/threonine-protein kinase D2 (Homo sapiens) (UniProt Q9BZL6).
T4 sequence (whole entry): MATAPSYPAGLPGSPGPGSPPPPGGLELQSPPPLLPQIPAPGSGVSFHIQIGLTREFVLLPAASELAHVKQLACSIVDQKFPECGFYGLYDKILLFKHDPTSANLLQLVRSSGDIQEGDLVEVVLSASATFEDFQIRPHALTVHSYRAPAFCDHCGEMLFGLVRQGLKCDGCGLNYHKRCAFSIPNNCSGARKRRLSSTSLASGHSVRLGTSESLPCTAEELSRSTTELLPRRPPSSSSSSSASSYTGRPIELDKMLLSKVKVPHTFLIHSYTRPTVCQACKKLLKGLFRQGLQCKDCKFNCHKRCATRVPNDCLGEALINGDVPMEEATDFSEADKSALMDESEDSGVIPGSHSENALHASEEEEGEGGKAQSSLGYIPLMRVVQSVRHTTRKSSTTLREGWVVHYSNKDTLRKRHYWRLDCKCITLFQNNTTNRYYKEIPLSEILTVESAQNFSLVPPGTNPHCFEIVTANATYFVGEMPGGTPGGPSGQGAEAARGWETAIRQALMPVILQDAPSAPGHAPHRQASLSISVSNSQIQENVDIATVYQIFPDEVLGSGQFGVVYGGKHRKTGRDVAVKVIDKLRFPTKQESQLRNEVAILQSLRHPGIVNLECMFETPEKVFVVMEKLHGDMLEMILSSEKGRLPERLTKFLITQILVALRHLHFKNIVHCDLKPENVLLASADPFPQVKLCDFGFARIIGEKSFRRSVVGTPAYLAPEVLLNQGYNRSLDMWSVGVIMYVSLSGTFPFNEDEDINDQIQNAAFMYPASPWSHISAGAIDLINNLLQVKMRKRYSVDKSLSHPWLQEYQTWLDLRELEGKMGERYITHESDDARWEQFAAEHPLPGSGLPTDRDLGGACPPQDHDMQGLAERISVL
The assay is described as follows: Inhibition of PKD2 at 30 uM by microfluidic mobility shift assay. The method in brief:
as §1

Six compounds from ChEMBL document CHEMBL1811853, “Design and evaluation of 3-aminopyrazolopyridinone kinase inhibitors inspired by the natural product indirubin” (Bioorg Med Chem, 2011) can be followed below.

SMILES strings stand for the structures.

Chain of RAC-beta serine/threonine-protein kinase (Homo sapiens) (P31751 whole entry): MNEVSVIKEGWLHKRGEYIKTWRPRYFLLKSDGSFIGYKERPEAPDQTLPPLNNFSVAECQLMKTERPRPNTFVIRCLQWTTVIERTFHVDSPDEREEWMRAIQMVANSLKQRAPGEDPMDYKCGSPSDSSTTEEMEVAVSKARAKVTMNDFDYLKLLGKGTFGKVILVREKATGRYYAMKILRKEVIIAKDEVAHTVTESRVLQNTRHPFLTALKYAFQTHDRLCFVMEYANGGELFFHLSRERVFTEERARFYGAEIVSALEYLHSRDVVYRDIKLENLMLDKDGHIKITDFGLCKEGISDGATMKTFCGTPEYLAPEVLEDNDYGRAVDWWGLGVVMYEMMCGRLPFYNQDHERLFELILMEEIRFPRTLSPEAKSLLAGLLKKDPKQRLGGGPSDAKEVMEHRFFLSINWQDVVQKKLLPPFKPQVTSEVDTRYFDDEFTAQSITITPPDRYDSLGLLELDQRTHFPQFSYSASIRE
Chain of Tyrosine-protein kinase Lck (P06239 2-509 limits assumed): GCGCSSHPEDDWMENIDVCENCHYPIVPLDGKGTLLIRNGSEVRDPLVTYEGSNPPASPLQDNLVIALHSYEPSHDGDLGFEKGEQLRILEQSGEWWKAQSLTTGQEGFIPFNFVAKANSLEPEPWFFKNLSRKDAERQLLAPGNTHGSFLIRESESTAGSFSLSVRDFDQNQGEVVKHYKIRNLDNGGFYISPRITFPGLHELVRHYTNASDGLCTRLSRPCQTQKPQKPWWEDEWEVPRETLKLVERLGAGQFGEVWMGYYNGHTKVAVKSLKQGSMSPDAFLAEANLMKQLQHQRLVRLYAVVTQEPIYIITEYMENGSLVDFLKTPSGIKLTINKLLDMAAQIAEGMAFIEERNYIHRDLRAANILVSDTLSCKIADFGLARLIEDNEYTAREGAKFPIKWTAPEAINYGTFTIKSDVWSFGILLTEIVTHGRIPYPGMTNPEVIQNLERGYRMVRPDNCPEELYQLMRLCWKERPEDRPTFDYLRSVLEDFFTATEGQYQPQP
Chain of Mitogen-activated protein kinase 3 (Homo sapiens) (P27361 whole entry): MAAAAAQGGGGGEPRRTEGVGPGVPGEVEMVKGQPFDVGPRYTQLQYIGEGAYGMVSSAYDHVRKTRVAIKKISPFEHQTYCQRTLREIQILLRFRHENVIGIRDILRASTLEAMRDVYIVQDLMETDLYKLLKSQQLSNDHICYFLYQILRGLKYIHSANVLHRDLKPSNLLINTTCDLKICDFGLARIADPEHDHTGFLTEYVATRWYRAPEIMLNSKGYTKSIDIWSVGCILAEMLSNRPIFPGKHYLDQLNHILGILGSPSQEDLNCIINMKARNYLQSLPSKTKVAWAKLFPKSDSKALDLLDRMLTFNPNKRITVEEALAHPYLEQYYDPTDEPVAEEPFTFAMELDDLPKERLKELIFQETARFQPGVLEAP
Chain of Mitogen-activated protein kinase 1 (Homo sapiens) (P28482 whole entry): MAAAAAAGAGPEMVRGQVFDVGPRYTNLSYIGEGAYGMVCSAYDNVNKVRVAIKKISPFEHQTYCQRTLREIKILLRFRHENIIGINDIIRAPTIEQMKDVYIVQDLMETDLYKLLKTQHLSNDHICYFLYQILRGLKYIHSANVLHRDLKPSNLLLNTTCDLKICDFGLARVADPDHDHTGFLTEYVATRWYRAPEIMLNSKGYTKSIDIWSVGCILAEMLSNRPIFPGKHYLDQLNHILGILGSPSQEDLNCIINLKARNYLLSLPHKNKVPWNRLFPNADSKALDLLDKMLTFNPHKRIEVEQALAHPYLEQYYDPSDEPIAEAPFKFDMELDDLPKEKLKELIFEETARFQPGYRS
Chain of Tyrosine-protein kinase ABL1 (P00519 whole entry): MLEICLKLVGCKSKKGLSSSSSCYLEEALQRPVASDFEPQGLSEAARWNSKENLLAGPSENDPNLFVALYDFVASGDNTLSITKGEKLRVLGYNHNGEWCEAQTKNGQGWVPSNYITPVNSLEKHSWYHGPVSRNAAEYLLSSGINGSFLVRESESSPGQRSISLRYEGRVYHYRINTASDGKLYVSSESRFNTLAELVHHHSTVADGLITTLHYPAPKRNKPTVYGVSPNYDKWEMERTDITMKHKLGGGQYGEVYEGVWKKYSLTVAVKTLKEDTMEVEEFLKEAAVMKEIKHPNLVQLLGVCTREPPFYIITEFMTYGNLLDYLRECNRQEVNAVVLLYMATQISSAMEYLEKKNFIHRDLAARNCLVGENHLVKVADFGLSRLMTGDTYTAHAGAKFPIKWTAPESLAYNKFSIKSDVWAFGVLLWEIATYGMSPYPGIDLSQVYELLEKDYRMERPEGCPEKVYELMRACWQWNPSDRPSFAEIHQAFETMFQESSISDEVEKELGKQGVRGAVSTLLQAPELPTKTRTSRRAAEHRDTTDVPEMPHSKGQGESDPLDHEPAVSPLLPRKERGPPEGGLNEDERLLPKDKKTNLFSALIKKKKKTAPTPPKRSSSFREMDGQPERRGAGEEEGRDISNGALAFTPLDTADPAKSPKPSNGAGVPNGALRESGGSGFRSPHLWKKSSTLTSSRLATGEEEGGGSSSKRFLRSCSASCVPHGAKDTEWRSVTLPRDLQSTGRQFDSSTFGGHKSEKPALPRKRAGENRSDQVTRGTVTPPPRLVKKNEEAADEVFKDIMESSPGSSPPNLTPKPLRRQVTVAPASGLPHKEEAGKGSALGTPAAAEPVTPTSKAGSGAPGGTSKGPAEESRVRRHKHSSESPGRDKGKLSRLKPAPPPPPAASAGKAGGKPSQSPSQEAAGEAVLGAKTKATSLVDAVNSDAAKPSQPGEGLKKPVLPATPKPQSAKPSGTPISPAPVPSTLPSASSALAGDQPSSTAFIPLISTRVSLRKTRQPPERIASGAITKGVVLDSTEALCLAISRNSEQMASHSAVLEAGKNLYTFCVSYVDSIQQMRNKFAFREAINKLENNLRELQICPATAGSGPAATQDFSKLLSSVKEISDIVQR
Chain of Insulin receptor (Homo sapiens) (P06213 28-758 limits assumed): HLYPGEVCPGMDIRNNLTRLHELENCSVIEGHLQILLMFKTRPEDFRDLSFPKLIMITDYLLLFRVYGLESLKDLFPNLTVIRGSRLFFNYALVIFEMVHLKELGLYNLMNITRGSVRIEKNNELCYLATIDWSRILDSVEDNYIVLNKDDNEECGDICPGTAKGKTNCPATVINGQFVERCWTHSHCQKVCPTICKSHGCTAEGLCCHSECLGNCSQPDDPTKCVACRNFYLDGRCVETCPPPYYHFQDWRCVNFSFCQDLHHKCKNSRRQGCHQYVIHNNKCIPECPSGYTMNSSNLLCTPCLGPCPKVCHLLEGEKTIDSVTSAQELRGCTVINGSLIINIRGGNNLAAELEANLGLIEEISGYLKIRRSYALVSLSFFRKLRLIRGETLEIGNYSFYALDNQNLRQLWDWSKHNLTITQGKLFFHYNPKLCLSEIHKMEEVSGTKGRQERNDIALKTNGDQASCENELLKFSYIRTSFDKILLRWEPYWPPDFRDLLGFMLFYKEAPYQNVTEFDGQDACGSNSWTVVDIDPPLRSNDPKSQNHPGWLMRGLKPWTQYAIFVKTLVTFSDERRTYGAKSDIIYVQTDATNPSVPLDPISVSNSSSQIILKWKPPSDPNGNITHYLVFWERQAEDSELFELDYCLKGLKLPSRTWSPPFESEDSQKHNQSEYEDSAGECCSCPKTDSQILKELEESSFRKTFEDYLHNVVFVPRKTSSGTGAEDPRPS
Chain of Insulin receptor (Homo sapiens) (P06213 763-1382 limits assumed): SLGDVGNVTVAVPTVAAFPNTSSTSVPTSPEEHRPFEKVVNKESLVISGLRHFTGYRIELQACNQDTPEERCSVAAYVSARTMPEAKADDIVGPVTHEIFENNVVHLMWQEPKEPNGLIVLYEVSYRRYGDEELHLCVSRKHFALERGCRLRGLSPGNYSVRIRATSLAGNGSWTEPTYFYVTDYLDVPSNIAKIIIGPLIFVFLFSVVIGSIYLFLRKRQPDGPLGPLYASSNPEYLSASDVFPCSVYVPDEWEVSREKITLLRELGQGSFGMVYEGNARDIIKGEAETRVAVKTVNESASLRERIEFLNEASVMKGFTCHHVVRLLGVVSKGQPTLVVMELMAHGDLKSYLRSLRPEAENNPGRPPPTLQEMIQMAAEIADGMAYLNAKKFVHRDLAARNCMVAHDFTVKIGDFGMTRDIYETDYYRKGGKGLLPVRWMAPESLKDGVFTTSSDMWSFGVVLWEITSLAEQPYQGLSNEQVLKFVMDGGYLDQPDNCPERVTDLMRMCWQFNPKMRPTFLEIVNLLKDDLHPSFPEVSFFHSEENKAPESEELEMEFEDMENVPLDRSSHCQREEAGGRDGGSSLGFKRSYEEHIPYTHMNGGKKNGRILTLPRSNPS
Chain of MAP kinase-activated protein kinase 2 (P49137 whole entry, looked up): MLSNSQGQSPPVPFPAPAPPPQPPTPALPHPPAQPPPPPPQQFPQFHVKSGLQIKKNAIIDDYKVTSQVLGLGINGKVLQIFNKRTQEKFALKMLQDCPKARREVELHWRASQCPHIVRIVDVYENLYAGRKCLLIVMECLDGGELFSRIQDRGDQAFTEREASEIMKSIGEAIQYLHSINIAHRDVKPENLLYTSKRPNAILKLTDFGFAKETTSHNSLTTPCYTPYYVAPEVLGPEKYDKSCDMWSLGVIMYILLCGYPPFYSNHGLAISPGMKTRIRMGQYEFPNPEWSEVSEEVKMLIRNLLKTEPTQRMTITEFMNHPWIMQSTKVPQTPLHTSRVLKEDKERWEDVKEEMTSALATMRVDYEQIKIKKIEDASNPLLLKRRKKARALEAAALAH
Chain of Mitogen-activated protein kinase 14 (Q16539 whole entry): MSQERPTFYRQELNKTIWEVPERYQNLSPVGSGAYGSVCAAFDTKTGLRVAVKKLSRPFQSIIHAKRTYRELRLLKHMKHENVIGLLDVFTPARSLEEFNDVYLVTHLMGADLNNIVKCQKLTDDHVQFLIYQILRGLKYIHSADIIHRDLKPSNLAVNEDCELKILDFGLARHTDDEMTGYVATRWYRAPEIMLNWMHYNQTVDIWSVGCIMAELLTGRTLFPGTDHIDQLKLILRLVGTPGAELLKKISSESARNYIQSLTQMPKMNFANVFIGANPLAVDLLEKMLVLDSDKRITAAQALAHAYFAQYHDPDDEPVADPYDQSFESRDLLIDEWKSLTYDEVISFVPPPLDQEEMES

Usually inhibition stands for the change of the read-out against control, counted positive when it falls. Consider `Cc1cc2[nH]ncc2c(=O)[nH]1`, for which the inhibition in [1] amounted to 1%; in [2], 13%; in assay [3] it was 4%; in assay [4] it was 2%; in assay [5] it was 4%; in [6], 4%. Moreover, the inhibition in [7] was 5%; in assay [8] it was -3%; in assay [9] it was 5%; in [10] it was 11%; in [11], 8%; in [12] it was 11%. For the same compound, the inhibition is 12% in assay [13]; -5% in assay [14]; 13% in assay [15]; 2% in assay [16]; 1% in [17]; 0% in assay [18]. Further, the inhibition in assay [19] and in assay [20] was 2% throughout.

Turning to `Cc1cc2[nH]nc(N)c2cn1`, the inhibition was found to be 13% in assay [1]; 9% in assay [2]; 3% in assay [3]; 5% in assay [4]; 11% in assay [5]; 8% in [6]. The inhibition in assay [21] was 25%; in assay [7] it was 8%; in [8], 11%; in assay [9], 6%; in assay [10], 6%; in assay [11], 19%. Further, the inhibition was 7% in assay [12]; 7% in assay [13]; 2% in [14]; 31% in [15]; 13% in [16]; -3% in [17]. The inhibition in assay [18] was 4%; in assay [20], -1%.

Turning to `Cc1cc2[nH]nc(N)c2c(N2CCOCC2)n1`, the inhibition in assay [1] was 5%; in assay [2] it was 73%; in assay [3], 43%; in [4], 0%; in assay [5], 24%; in [6], 15%. Besides, the inhibition worked out at 51% in assay [7]; 30% in assay [8]; 45% in [9]; 44% in [10]; 71% in assay [11]; 1% in assay [12]. Also, the inhibition in assay [13] was 23%; in assay [14] it was -3%; in [15] it was 72%; in assay [16], 74%; in [17] it was 7%; in assay [18], 7%. For the same compound, the figures for the inhibition in assay [19] and in [20] were 13% and 17%, respectively.

In the case of `Cc1cc2c(c(N)nn2C)c(N2CCCCC2)n1`, the inhibition is 17% in assay [1]; 8% in assay [2]; 8% in [3]; -2% in assay [4]; 19% in [5]; 13% in [6]. The inhibition in assay [21] was determined as 16%; in assay [7] it was 11%; in assay [8], 23%; in [9], 4%; in assay [10], 6%; in assay [11], 6%. Moreover, the inhibition came out at 7% in assay [12]; 4% in assay [13]; 4% in assay [14]; 41% in assay [15]; 7% in assay [16]; 0% in assay [17]. Also, the inhibition came to 1% in assay [18] and 6% in assay [20].

On to `Nc1c2cnc(-c3ccccc3)cc2nn1-c1ccccc1`, for which the inhibition amounted to 2% in assay [1]; 4% in [2]; 13% in assay [3]; 3% in assay [4]; 19% in assay [5]; 5% in assay [6]. Further, the inhibition in assay [7] is 29%; in [8] it was -3%; in [9] it was 9%; in [10] it was 13%; in assay [11], 4%; in assay [12], 1%. Also, the inhibition in [13] is 7%; in [14], 55%; in [15], 3%; in assay [16], -2%; in assay [17] it was 3%; in [18], 1%. The inhibition was 6% in assay [19] and -1% in assay [20].

With `O=S(=O)(NCCNC/C=C/c1ccc(Br)cc1)c1cccc2cnccc12`, the inhibition in assay [1] is 37%; in [2] it was 10%; in [4], 3%; in assay [5], 8%; in [9], 18%; in assay [11] it was 100%. Also, the results for the inhibition in [12], in assay [14] and in assay [15] were 41%, 5% and 71%, respectively.
